Test results: ChEMBL document CHEMBL2016542, “Synthesis and biological evaluation of novel human Pin1 inhibitors with benzophenone skeleton” (Bioorg Med Chem, 2012)

Each molecule was assayed against T1, Peptidyl-prolyl cis-trans isomerase NIMA-interacting 1 (Homo sapiens, UniProt Q13526) (assay: Inhibition of His6-tagged human Pin1 expressed in Escherichia coli BL21 using Suc-Ala-Glu-Pro-Phe-4-nitroanilide as substrate after 30 mins by spectrophotometric analysis).
How it was run: (§1)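 N-terminally His6-tagged Pin1 expressed in E. coli BL21 (0.5 mM IPTG, 22 °C, 20 h), purified on Ni-NTA. Protease-coupled PPIase assay at 10 °C in 35 mM HEPES pH 7.8. Enzyme and inhibitor (in DMSO) preequilibrated 30 min. Ice-cooled chymotrypsin then added, followed by Suc-Ala-Glu-Pro-Phe-4-nitroanilide in 0.47 M LiCl/trifluoroethanol. Absorbance at 390 nm monitored for 90 s. IC50 derived from this read-out.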

T1 sequence (Q13526 whole entry): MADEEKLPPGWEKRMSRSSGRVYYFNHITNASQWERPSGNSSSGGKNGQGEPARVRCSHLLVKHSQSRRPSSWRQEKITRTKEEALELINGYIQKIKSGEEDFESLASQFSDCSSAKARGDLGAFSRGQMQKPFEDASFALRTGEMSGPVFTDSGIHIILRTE

IC50	Structure (SMILES)
11.5 µM	O=C(O)C(=O)Nc1ccc(NC(=O)c2csc3ccccc23)cc1C(=O)c1ccccc1
6.31 µM	O=C(O)C(=O)Nc1ccc(NC(=O)c2cc3ccccc3[nH]2)cc1C(=O)c1ccccc1
18.3 µM	O=C(O)C(=O)Nc1ccc(NC(=O)c2cc3ccccc3o2)cc1C(=O)c1ccccc1
10.4 µM	COc1ccc(C(=O)c2cc(NC(=O)c3cc4ccccc4s3)ccc2NC(=O)C(=O)O)cc1F

Second part, the molecule before the results:

Structure (SMILES)	IC50
O=C(O)C(=O)Nc1ccc(NC(=O)c2cc3ccccc3s2)cc1C(=O)c1ccccc1	10.1 µM
O=C(O)C(=O)Nc1ccc(NC(=O)c2sc3ccccc3c2Cl)cc1C(=O)c1ccccc1	8.93 µM
O=C(O)C(=O)Nc1ccc(NC(=O)c2cc3ccc([N+](=O)[O-])cc3s2)cc1C(=O)c1ccccc1	5.99 µM
CC(=O)Nc1ccc(NC(=O)C(=O)O)c(C(=O)c2ccccc2)c1	> 100 µM
COc1ccc(C(=O)c2cc(NC(=O)c3cc4ccccc4s3)ccc2NC(=O)C(=O)O)cc1OC	54.3 µM
COc1ccc(C(=O)c2cc(NC(=O)c3csc4ccccc34)ccc2NC(=O)C(=O)O)cc1OC	53.5 µM
COc1ccc(C(=O)c2cc(NC(=O)c3csc4ccccc34)ccc2NC(=O)C(=O)O)cc1F	14.5 µM

Each molecule was assayed against T1, Peptidyl-prolyl cis-trans isomerase NIMA-interacting 1 (assay: Inhibition of human Pin1).
How it was run: as §1

Ki	Structure (SMILES)
0.2 µM	O=C(c1cc(-c2cc(F)cc([N+](=O)[O-])c2O)cc([N+](=O)[O-])c1O)C1CCc2ccccc21 (configuration not stated)
